Here are results for six compounds from ChEMBL document CHEMBL1133107, “3-(Hydroxymethyl)-bearing phosphatidylinositol ether lipid analogues and carbonate surrogates block PI3-K, Akt, and cancer cell growth” (J Med Chem, 2000).

What is called IC50 is the concentration needed to halve the response being measured. The low end stands for greater potency, the high end for weaker potency.

In assay [1] the target is Serine/threonine-protein kinase AKT (Homo sapiens, UniProt P31751+Q9Y243+P31749). In words: Inhibition of Akt (proto-oncogenic serine/threonine PKB) kinase. It is filed as protein assay.
For a further assay, the system named is HeLa. In words: Tested in vitro for their inhibitory activity against Hela(cervical) cell line. It counts as functional, cell-based. The following applies: Homo sapiens. Summed up: (§1)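 Cells were seeded at 30 000 per well in DMEM with 10% FBS, and drugs were added 16 h later. Growth continued for 3 days in DMEM/10% FBS with or without a range of drug concentrations. Cells were then counted on a hemocytometer to give growth-inhibition IC50.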

A further assay has as its system MCF7. In words: Tested in vitro for their inhibitory activity against MCF-7(breast) cell line. It counts as functional, cell-based. As to conditions: Homo sapiens. Summed up: as §1
A further assay concerns HT-29. In words: Tested in vitro for their inhibitory activity against HT-29 (colon) cell line. It counts as functional, cell-based. As to conditions: Homo sapiens. Summed up: as §1
The test system of another assay is PC-3. The experiment in a line: Tested in vitro for their inhibitory activity against PC-3(prostate) cell line. It counts as functional, cell-based. The following applies: Homo sapiens. Summed up:
as §1

Assay [2] can be described thus: Inhibition of murine p100/p85 PI3-K (phosphatidylinositol 3-kinase). Also on record: species or system Mus musculus.

Turning to `CCCCCCCCCCCCCCCCCCOC[C@H](COC(=O)O[C@@H]1[C@H](O)[C@@H](CO)[C@@H](O)[C@H](O)[C@@H]1O)OC`, the IC50 in assay [1] was 32 µM; in the assay with HeLa it was greater than 20 µM; with MCF7, 12.5 µM; with HT-29 it was 12 µM; in the assay on PC-3, 10 µM; in assay [2], 21.3 µM.
As for `CCCCCCCCCCCCCCCCCCOC[C@H](COP(=O)(O)O[C@H]1[C@@H](O)[C@@H](O)[C@H](O)C[C@H]1O)OC`, the IC50 in the assay on HeLa was determined as 7 µM; in the assay with MCF7, 7.2 µM; in assay [2], 14.8 µM.
As to `CCCCCCCCCCCCCCCCCCOC[C@H](COC(=O)O[C@@H]1[C@H](O)[C@H](CO)[C@@H](O)[C@H](O)[C@@H]1O)OC`, the IC50 in assay [1] was 5 µM; in the assay with HeLa it was 2.5 µM; in the assay on MCF7 it was 1.2 µM; with HT-29, 10 µM; in the assay on PC-3, 2 µM; in assay [2], 83 µM.
Regarding `CCCCCCCCCCCCCCCCCCOC[C@H](COP(=O)(O)O[C@@H]1[C@H](O)[C@H](CO)[C@@H](O)[C@H](O)[C@@H]1O)OC`, the IC50 was 7.8 µM in assay [1]; 1 µM in the assay with HeLa; 5 µM with MCF7; 4.5 µM in the assay on HT-29; 4 µM in the assay with PC-3; 31 µM in assay [2].
With `CCCCCCCCCCCCCCCCCCOC[C@H](COP(=O)(O)O[C@@H]1[C@H](O)[C@@H](CO)[C@@H](O)[C@H](O)[C@@H]1O)OC`, the IC50 was 9.1 µM in assay [1]; 7.5 µM in the assay on HeLa; 2 µM in the assay on MCF7; 7.5 µM in the assay with HT-29; 2 µM in the assay with PC-3; 18.5 µM in assay [2].
As for `CCCCCCCCCCCCCCCCCCOC[C@H](COC(=O)O[C@H]1[C@@H](O)[C@@H](O)[C@H](O)C[C@H]1O)OC`, the IC50 in assay [1] was found to be 12.5 µM; with HeLa, 30 µM; in the assay with MCF7, 12 µM; in the assay with HT-29 it was 2.5 µM; with PC-3 it was 7 µM; in assay [2], 15.5 µM.
